Measurements taken from ChEMBL document CHEMBL4368925, “Design, synthesis, and screening of novel ursolic acid derivatives as potential anti-cancer agents that target the HIF-1α pathway” (Bioorg Med Chem Lett, 2019).
The source made the active and inactive calls. No cut-off for these calls is given here.

Columns and labels:
[1] = target: Hypoxia-inducible factor 1-alpha (Homo sapiens) (UniProt Q16665); experiment: Inhibition of HIF1alpha protein level in human Hep3B cells after 12 hrs in hypoxic condition by Western blot analysis; type: cell-based
How it was run: (§1)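 HCT116, A549, Hep3B and HeLa cells incubated 12 h under normoxia or hypoxia with or without indicated compound concentrations; nuclear extracts probed for HIF-1α by Western blot, blot reprobed for topoisomerase-I as loading control.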

[2] = target: Hypoxia-inducible factor 1-alpha (Homo sapiens) (UniProt Q16665); experiment: Inhibition of HIF1alpha transcriptional activity in human Hep3B cells after 24 hrs in hypoxic condition by HRE-dual luciferase reporter gene assay; type: cell-based
How it was run: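 Hep3B cells transiently co-transfected with pGL3-HRE-luciferase and pRL-CMV, after 24 h incubated under hypoxia with or without compound; luciferase activity measured after 24 h, ursolic acid as positive control; mean ± SD of three independent experiments.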

Hep 3B2 [3] = experiment: Cytotoxicity against human Hep3B cells assessed as reduction in cell viability after 24 hrs in normoxic condition by MTT assay; type: cell-based
How it was run: (§2)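 Hep3B viability by MTT assay after 24 h compound treatment under normoxia; table values are means, n=3.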

[4] = target: Hypoxia-inducible factor 1-alpha (Homo sapiens) (UniProt Q16665); experiment: Inhibition of HIF1alpha protein level in human HCT116 cells after 12 hrs in hypoxic condition by Western blot analysis; type: cell-based; how it was run: as §1
[5] = target: Hypoxia-inducible factor 1-alpha (Homo sapiens) (UniProt Q16665); experiment: Inhibition of HIF1alpha protein level in human A549 cells after 12 hrs in hypoxic condition by Western blot analysis; type: cell-based; how it was run: as §1
[6] = target: Hypoxia-inducible factor 1-alpha (Homo sapiens) (UniProt Q16665); experiment: Inhibition of HIF1alpha protein level in human HeLa cells after 12 hrs in hypoxic condition by Western blot analysis; type: cell-based; how it was run: as §1
[7] = target: Hypoxia-inducible factor 1-alpha (Homo sapiens) (UniProt Q16665); experiment: Inhibition of HIF1alpha protein level in human Hep3B cells at 10 uM after 12 hrs in hypoxic condition by DAPI-staining based confocal laser scanning microscopic analysis; type: cell-based
How it was run: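 Hep3B cells given 10 μM compound for 12 h under hypoxia, fixed, stained with anti-HIF-1α (1:100) and Alexa Fluor 488 goat anti-mouse IgG, nuclei counterstained with DAPI; imaged by fluorescence microscopy with 40× objective.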

[8] = target: Hypoxia-inducible factor 1-alpha (Homo sapiens) (UniProt Q16665); experiment: Inhibition of HIF1alpha in human Hep3B cells at 10 uM preincubated with 26S proteosome inhibitor MG132 followed by compound addition and measured after 12 hrs in hypoxic condition by Western blot analysis; type: cell-based
How it was run: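 Proteasome inhibitor MG-132 (10 μM) added to Hep3B cells 30 min before compound (10 μM), then hypoxia for 12 h; nuclear HIF-1α detected by Western blot.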

[9] = target: T1, 26S proteasome (Homo sapiens) (UniProt Q99460+P49721+P20618+P28074+P28062+P28065+P28072+O00487+P25786+P25787+P25788+P25789+P28066+P60900+O14818+Q8TAA3+P40306+A5LHX3+P49720+P28070+Q99436+Q16186+P35998+P62191+P43686+P62333+P17980+P62195+Q13200+O43242+O00232+O00231+Q15008+P51665+Q9UNM6+P55036+P48556+P60896); experiment: Inhibition of 26S proteosome in human Hep3B cells grown under in hypoxic condition for 4 hrs assessed as downregulation of HIF1alpha level at 10 uM added together with cycloheximide and measured after up 45 mins post dose by Western blot analysis; type: cell-based
How it was run: (§3)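 Hep3B cells kept under normoxia or hypoxia for 4 h, then cycloheximide (10 μM) and compound (10 μM) added to the medium; HIF-1α level detected by Western blot at 0, 15, 30 or 45 min after cycloheximide.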

[10] = target: T1, 26S proteasome (Homo sapiens); experiment: Inhibition of 26S proteosome in human Hep3B cells grown under in normoxic condition for 4 hrs assessed as downregulation of HIF1alpha level at 10 uM added together with cycloheximide and measured after up 45 mins post dose by Western blot analysis; type: cell-based; how it was run: as §3
Hep 3B2 [11] = experiment: Downregulation of HIF1alpha mRNA expression in human Hep3B cells up to 10 uM after 12 hrs in hypoxic condition by RT-PCR analysis; type: functional, cell-based
How it was run: (§4)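 Hep3B cells held under normoxia or hypoxia for 12 h with or without indicated compound concentrations; RNA isolated, reverse-transcribed and analysed by RT-PCR for HIF-1α and VEGF, GAPDH as loading control; mean ± SD of three independent experiments.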

Hep 3B2 [12] = experiment: Downregulation of HIF1alpha mRNA expression in human Hep3B cells up to 10 uM after 12 hrs in normoxic condition by RT-PCR analysis; type: functional, cell-based; how it was run: as §4
[13] = target: Hypoxia-inducible factor 1-alpha (Homo sapiens) (UniProt Q16665); experiment: Inhibition of HIFalpha in human Hep3B cells assessed as downregulation of VEGF mRNA expression up to 10 uM after 12 hrs in hypoxic condition by RT-PCR analysis; type: cell-based; how it was run: as §4
[14] = target: Hypoxia-inducible factor 1-alpha (Homo sapiens) (UniProt Q16665); experiment: Inhibition of HIF1alpha protein level in human Hep3B cells after 12 hrs in normoxic condition by Western blot analysis; type: cell-based; how it was run: as §1
[15] = target: Hypoxia-inducible factor 1-alpha (Homo sapiens) (UniProt Q16665); experiment: Inhibition of HIF1alpha protein level in human HCT116 cells after 12 hrs in normoxic condition by Western blot analysis; type: cell-based; how it was run: as §1
[16] = target: Hypoxia-inducible factor 1-alpha (Homo sapiens) (UniProt Q16665); experiment: Inhibition of HIF1alpha protein level in human A549 cells after 12 hrs in normoxic condition by Western blot analysis; type: cell-based; how it was run: as §1
[17] = target: Hypoxia-inducible factor 1-alpha (Homo sapiens) (UniProt Q16665); experiment: Inhibition of HIF1alpha protein level in human HeLa cells after 12 hrs in normoxic condition by Western blot analysis; type: cell-based; how it was run: as §1
Hep 3B2 [18] = experiment: Effect on TOP1 protein level in human Hep3B cells after 12 hrs in hypoxic condition by Western blot analysis; type: functional, cell-based; how it was run: as §1
Hep 3B2 [19] = experiment: Cytotoxicity against human Hep3B cells assessed as reduction in cell viability up to 30 uM after 24 hrs in normoxic condition by MTT assay; type: cell-based; settings: hep 3b2, 24 h; how it was run: as §2
Hep 3B2 [20] = experiment: Antiproliferative activity against human Hep3B cells assessed as reduction in EdU incorporation at 10 uM after 12 hrs in hypoxic condition by DAPI staining based inverted fluorescence microscopic method; type: functional, cell-based
How it was run: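 Hep3B cells incubated 12 h with or without compound at 10 μM; EdU-labelled replicating cells examined by fluorescence microscopy, DNA counterstained with DAPI; percentage of EdU-positive cells compared with vehicle-treated cells.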

Hep 3B2 [21] = experiment: Anticlonogenic activity against human Hep3B cells after 10 days by crystal violet staining based assay; type: functional, cell-based
How it was run: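 Hep3B cells exposed to compound at 0, 1, 3 and 10 μM for 12 h, then medium replaced with fresh medium and cells grown 10 d; colony formation imaged.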

HCT-116 = experiment: Effect on TOP1 protein level in human HCT116 cells after 12 hrs in hypoxic condition by Western blot analysis; type: functional, cell-based; how it was run: as §1
A549 = experiment: Effect on TOP1 protein level in human A549 cells after 12 hrs in hypoxic condition by Western blot analysis; type: functional, cell-based; how it was run: as §1
HeLa = experiment: Effect on TOP1 protein level in human HeLa cells after 12 hrs in hypoxic condition by Western blot analysis; type: functional, cell-based; how it was run: as §1

Hypoxia-inducible factor 1-alpha (Homo sapiens), sequence (Q16665 whole entry, looked up): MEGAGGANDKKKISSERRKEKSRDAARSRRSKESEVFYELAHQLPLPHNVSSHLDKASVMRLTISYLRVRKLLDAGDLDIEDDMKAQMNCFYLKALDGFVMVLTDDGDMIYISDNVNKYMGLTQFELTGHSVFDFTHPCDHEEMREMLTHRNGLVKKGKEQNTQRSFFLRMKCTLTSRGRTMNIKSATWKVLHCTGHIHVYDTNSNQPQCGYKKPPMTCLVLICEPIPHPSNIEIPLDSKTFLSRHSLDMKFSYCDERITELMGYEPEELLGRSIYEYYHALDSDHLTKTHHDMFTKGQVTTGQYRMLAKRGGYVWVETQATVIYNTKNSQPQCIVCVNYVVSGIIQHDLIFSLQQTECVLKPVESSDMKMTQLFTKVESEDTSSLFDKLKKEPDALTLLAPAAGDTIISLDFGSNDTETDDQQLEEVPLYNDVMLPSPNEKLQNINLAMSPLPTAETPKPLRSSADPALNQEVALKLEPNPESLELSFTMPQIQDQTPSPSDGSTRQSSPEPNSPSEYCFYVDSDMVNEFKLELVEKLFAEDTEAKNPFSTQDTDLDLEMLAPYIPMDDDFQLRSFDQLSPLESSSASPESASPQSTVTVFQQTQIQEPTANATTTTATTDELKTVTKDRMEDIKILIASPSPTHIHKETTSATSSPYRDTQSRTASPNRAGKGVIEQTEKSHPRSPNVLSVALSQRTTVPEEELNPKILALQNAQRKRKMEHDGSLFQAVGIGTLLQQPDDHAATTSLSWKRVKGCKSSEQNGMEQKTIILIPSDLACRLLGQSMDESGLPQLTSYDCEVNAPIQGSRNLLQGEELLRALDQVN

inhibition [1]: Dose-dependent effect | inhibition [2]: Dose-dependent effect | inhibition [4]: Dose-dependent effect | inhibition [5]: Dose-dependent effect | inhibition [6]: Dose-dependent effect | inhibition [7]: Active | inhibition [8]: Active | inhibition [9]: inactive | inhibition [10]: inactive | inhibition [13]: Active | inhibition [14]: inactive | inhibition [15]: inactive | inhibition [16]: inactive | inhibition [17]: inactive
Compound: C[C@H]1[C@H](C)CC[C@]2(C(=O)O)CC[C@]3(C)C(=CC[C@@H]4[C@@]5(C)CC(=C\c6ccc(Cl)cc6)/C(=N\NC(=N)N)C(C)(C)[C@@H]5CC[C@]43C)[C@H]12
IC50 (Hep 3B2 [3]): > 100 µM | Activity (Hep 3B2 [11]): inactive | Activity (Hep 3B2 [12]): inactive | Activity (Hep 3B2 [18]): inactive | Activity (Hep 3B2 [19]): Non-Toxic | Activity (Hep 3B2 [20]): Active | Activity (Hep 3B2 [21]): Dose-dependent effect | Activity (HCT-116): inactive | Activity (A549): inactive | Activity (HeLa): inactive
